In general, IC50 refers to the point on the concentration scale where inhibition reaches its midpoint. Read a low IC50 as greater potency in that assay.

For 6 compounds, IC50 and Activity results are on record in ChEMBL document CHEMBL1157070, “Polyhydroxysteroidal glycosides from the starfish Anthenea chinensis” (J Nat Prod, 2010).

Activity calls are given as the source filed them. The rule behind the calls is not given here. A value given as a limit tells only on which side of the number the result lay.

The subject of one assay is K562. The experiment in a line: Cytotoxicity against human K562 cells after 72 hrs by MTT assay. The format is functional, cell-based. As to conditions: K562, 72 h. Summed up:
(§1)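 MTT colorimetric read-out per a previously described method. K-562 (human leukemia) used 10-hydroxycamptothecine as positive control, U87MG (human spongioblastoma) used nimustine. IC50 read from dose-response curves as the concentration causing 50% reduction in absorption versus control cells. Mean of three independent experiments, triplicate wells per concentration.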
A general note: Tetrazolium assays rely on reduction of a dye to a coloured formazan, in cell work by metabolically active cells.

In the next assay the test system is Bel-7402. Briefly: Cytotoxicity against human Bel7402 cells after 72 hrs by SRB assay. The format is functional, cell-based. As to conditions: Bel-7402, 72 h. In short, it runs like this:
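Human hepatoma BEL-7402 cells, sulforhodamine B protein stain per a reported method. Dose-response curves plotted; IC50 taken as the concentration giving 50% lower absorption than control cells. Means of three independent experiments, each concentration in triplicate wells. 10-Hydroxycamptothecine as positive control.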
On the technique in general: In SRB staining, fixed cells bind dye roughly in proportion to their protein.

A short description of assay [1]: Cytotoxicity against human U87MG cells after 72 hrs by MTT assay. The format is functional, cell-based, U-87MG ATCC. As to conditions: U-87 MG. Summed up: as §1
The next assay deals with Tubulin (Sus scrofa) (UniProt P02554+P02550). Briefly: Induction of pig brain tubulin polymerization at 10 ug/ml.
Chain of Tubulin (Sus scrofa) (P02550 whole entry, looked up): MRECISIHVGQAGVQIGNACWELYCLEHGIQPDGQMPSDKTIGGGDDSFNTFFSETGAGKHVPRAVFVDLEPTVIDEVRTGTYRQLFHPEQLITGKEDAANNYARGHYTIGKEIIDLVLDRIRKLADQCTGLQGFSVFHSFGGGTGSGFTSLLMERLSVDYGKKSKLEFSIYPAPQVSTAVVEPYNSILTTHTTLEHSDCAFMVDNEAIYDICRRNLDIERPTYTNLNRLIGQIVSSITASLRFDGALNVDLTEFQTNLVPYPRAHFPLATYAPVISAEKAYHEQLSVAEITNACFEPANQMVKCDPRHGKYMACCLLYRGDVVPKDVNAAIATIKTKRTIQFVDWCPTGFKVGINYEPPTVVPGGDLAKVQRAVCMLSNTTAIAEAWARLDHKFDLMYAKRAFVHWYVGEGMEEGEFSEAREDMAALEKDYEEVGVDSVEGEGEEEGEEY
Chain of Tubulin (Sus scrofa) (P02554 whole entry, looked up): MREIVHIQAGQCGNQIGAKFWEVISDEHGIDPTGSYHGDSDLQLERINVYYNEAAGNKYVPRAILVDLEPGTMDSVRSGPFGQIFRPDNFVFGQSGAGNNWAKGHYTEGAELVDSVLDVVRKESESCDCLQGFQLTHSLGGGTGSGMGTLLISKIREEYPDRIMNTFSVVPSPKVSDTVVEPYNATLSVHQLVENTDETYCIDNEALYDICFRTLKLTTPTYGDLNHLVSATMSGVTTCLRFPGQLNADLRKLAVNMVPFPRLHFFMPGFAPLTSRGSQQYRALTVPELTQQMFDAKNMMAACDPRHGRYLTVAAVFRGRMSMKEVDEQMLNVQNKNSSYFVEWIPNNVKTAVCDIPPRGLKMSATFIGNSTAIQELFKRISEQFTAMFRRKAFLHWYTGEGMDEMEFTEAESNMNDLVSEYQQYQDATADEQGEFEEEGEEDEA

As to `CC[C@@]1(O)C(=O)OCc2c1cc1n(c2=O)Cc2cc3cc(O)ccc3nc2-1` [HYDROXYCAMPTOTHECIN], the values for the IC50 in the assay with K562 and in the assay on Bel-7402 were 0.16 µM and 0.36 µM, respectively.
Consider `CCC(CC[C@@H](C)[C@H]1[C@H](O[C@@H]2O[C@@H]([C@@H](O)COC)[C@H](O)[C@H]2O)CC2=C3[C@@H](O[C@@H]4O[C@@H]([C@@H](O)COC)[C@H](O)[C@H]4O)[C@@H](O)[C@H]4C[C@H](O)CC[C@]4(C)[C@H]3CC[C@@]21C)C(C)C` (mixture of isomers), for which the figures for the IC50 (in the assay with K562; in assay [1]; with Bel-7402) were 0.6 µM, 3.6 µM and 2.7 µM, respectively.
In the case of `C=C(CC[C@@H](C)[C@H]1[C@H](O[C@@H]2O[C@@H]([C@@H](O)COC)[C@H](O[C@@H]3O[C@@H]([C@@H](O)COC)[C@H](O)[C@H]3O)[C@H]2O)CC2=C3[C@@H](O)[C@@H](O)[C@H]4C[C@H](O)CC[C@]4(C)[C@H]3CC[C@@]21C)C(C)C` [ANTHENOSIDE G], the figures for the IC50 (with K562; in assay [1]; in the assay on Bel-7402) were 4.6 µM, greater than 25.1 µM and 5.5 µM, respectively. On Tubulin (Sus scrofa), the outcome was inactive.
The matching figures for `CCC(CC[C@@H](C)[C@H]1[C@H](O[C@@H]2O[C@@H]([C@@H](O)COC)[C@H](O[C@@H]3O[C@@H]([C@@H](O)COC)[C@H](O)[C@H]3O)[C@H]2O)CC2=C3[C@@H](O)[C@@H](O)[C@H]4C[C@H](O)CC[C@]4(C)[C@H]3CC[C@@]21C)C(C)C` (mixture of isomers): 2.8 µM, greater than 24.5 µM, 4.9 µM and “inactive”.
Take `COC[C@H](O)[C@@H]1O[C@@H](O[C@@H]2[C@@H](O)[C@H](O[C@@H]3CC4=C5[C@@H](O)[C@@H](O)[C@H]6C[C@H](O)CC[C@]6(C)[C@H]5CC[C@]4(C)[C@H]3[C@H](C)CCCC(C)C)O[C@H]2[C@@H](O)COC)[C@H](O)[C@H]1O` [ANTHENOSIDE E]: the IC50 with K562 was 6.1 µM; in assay [1], greater than 25.4 µM; with Bel-7402, 8.3 µM. The outcome on Tubulin (Sus scrofa) was inactive.
For `Cc1ncc(CNC(=O)N(CCCl)N=O)c(N)n1` [NIMUSTINE], the midpoint of inhibition in assay [1], the IC50, lay at 0.84 µM.
